Laboratory results published in ChEMBL document CHEMBL1155365, “2-Amino-9-aryl-3-cyano-4-methyl-7-oxo-6,7,8,9-tetrahydropyrido[2',3':4,5]thieno[2,3-b]pyridine derivatives as selective progesterone receptor agonists” (Bioorg Med Chem Lett, 2009).

Assays:
Progesterone receptor [1] = molecular target: T1, Progesterone receptor (Homo sapiens, UniProt P06401); experiment: Displacement of fluormone PL RED from progesterone receptor after 2 hrs
T1 sequence (P06401 whole entry): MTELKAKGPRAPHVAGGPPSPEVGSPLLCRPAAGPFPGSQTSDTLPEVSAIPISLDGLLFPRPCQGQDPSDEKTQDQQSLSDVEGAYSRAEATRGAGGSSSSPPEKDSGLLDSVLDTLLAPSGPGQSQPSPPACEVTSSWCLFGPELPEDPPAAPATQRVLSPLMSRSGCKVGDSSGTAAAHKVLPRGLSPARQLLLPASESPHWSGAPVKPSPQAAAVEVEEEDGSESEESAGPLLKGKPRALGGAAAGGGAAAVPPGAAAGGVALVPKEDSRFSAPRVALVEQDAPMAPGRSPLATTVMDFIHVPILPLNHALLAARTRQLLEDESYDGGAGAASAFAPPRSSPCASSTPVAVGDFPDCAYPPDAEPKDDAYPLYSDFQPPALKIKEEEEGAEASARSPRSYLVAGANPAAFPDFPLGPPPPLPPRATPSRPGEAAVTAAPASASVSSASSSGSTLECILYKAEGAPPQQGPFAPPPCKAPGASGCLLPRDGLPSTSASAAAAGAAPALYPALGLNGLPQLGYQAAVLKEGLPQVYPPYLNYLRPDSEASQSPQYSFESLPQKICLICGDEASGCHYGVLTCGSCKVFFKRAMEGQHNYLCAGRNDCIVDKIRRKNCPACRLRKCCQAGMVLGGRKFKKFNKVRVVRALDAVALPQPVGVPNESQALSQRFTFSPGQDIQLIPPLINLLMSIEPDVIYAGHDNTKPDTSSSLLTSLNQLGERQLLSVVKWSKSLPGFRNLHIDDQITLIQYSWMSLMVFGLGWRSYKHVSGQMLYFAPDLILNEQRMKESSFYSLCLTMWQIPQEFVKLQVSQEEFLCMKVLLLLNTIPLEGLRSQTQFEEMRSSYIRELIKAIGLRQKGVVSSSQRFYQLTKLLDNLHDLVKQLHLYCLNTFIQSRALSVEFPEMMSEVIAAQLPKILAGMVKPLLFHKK
Summary of the method: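 Fluorescence polarization competition: 40 nM PR ligand-binding domain, 2 nM Fluormone PL Red, 1 mM DTT in PR Red buffer with 2 mM CHAPS, added to compound; brief spin, light-protected, ~2 h at room temperature; read at 530 nm excitation/580 nm emission. Values are means of ≥2 determinations.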

Progesterone receptor [2] = molecular target: T1, Progesterone receptor; experiment: Agonist activity at progesterone receptor B expressed in CV-1 cells by MMTV luciferase reporter gene assay; assay type: functional, cell-based
Androgen receptor [3] = molecular target: T2, Androgen receptor (Homo sapiens, UniProt P10275); experiment: Binding affinity to androgen receptor
T2 sequence (P10275 whole entry): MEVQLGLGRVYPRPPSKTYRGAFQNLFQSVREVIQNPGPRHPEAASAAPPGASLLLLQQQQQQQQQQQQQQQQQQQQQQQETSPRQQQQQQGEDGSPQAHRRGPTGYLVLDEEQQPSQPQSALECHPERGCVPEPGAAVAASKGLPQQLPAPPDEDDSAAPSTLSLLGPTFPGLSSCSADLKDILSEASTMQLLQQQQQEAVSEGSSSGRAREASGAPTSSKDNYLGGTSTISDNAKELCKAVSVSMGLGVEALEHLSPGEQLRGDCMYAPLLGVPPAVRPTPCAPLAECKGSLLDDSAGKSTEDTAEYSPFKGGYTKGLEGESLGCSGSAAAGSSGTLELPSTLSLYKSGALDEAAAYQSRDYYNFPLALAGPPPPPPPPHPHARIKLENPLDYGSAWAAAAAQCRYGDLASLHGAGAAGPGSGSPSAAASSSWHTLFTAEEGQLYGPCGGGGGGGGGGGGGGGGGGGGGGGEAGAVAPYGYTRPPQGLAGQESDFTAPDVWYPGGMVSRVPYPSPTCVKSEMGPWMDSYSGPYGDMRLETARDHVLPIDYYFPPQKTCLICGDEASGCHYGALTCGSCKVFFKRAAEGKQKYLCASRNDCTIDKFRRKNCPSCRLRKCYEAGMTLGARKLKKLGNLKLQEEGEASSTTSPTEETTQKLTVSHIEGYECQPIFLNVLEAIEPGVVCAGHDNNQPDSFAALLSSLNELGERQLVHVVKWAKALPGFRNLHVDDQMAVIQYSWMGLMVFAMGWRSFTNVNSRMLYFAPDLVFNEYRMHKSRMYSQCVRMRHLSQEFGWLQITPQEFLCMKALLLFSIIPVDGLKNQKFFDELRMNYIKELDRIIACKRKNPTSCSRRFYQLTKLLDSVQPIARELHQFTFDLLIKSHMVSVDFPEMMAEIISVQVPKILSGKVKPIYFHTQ

Cytochrome P450 2D6 = Cytochrome P450 2D6 (Homo sapiens, UniProt P10635); experiment: Inhibition of CYP2D6; assay type: ADME
Cytochrome P450 2D6, sequence (P10635 whole entry): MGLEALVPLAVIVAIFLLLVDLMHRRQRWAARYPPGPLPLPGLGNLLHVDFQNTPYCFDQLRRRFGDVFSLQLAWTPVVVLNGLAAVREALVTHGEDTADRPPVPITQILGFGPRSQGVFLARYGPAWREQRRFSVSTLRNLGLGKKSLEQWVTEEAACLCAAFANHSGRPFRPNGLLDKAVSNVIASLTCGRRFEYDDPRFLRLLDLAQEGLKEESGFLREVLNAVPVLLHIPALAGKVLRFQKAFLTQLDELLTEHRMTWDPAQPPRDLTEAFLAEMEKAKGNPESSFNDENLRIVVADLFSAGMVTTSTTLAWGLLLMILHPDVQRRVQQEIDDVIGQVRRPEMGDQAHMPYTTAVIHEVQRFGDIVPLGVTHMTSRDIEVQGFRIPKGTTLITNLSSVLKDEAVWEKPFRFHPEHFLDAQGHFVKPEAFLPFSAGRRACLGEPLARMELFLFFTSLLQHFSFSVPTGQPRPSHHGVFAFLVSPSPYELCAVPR

Cytochrome P450 2C19 = Cytochrome P450 2C19 (Homo sapiens, UniProt P33261); experiment: Inhibition of CYP2C19; assay type: ADME
Cytochrome P450 2C19, sequence (P33261 whole entry): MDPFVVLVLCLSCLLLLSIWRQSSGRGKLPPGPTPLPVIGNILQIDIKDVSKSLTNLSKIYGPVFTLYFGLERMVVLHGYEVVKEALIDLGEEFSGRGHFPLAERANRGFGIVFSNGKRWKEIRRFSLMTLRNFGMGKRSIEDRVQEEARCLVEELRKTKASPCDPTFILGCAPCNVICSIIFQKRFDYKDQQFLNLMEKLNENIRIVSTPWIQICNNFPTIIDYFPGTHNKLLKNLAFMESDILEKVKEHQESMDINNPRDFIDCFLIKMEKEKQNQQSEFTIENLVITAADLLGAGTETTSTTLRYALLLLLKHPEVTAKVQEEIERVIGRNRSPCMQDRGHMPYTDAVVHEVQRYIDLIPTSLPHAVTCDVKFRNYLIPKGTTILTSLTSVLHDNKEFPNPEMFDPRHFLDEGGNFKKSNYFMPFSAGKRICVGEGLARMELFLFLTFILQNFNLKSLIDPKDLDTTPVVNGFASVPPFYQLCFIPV

Cytochrome P450 3A4 = Cytochrome P450 3A4 (Homo sapiens, UniProt P08684); experiment: Inhibition of CYP3A4; assay type: ADME
Cytochrome P450 3A4, sequence (P08684 whole entry): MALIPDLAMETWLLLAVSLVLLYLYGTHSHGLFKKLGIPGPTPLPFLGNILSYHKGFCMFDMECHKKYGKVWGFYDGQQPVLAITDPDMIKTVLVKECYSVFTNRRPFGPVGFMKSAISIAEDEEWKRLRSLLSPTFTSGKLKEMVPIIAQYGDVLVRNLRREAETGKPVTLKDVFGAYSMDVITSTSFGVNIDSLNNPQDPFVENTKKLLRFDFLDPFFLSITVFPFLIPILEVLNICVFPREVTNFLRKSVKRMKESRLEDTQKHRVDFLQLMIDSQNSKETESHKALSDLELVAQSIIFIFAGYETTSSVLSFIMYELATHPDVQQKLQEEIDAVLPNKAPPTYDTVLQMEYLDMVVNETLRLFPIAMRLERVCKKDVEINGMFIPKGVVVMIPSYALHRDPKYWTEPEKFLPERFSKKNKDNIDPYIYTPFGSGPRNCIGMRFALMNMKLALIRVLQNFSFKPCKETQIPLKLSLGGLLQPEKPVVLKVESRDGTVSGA

[4] = molecular target: T3, Progesterone receptor (Homo sapiens) (UniProt P06401); experiment: Agonist activity at progesterone receptor in human T47D cell after 24 hrs by alkaline phosphatase assay relative to progesterone
T3 sequence (whole entry): T1 sequence (P06401 whole entry)

[5] = Oral bioavailability in mouse at 1 mg/kg; assay type: ADME, organism-based; conditions: in vivo
Summary of the method: (§1)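 In vivo mouse pharmacokinetics with dosing at 0.5 mg/kg intravenously and 1.0 mg/kg orally. Blood clearance, half-life, steady-state volume of distribution and oral bioavailability were derived from these studies.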

Cytochrome P450 2C9 = Cytochrome P450 2C9 (Homo sapiens, UniProt P11712); experiment: Inhibition of CYP2C9; assay type: ADME
Cytochrome P450 2C9, sequence (P11712 whole entry): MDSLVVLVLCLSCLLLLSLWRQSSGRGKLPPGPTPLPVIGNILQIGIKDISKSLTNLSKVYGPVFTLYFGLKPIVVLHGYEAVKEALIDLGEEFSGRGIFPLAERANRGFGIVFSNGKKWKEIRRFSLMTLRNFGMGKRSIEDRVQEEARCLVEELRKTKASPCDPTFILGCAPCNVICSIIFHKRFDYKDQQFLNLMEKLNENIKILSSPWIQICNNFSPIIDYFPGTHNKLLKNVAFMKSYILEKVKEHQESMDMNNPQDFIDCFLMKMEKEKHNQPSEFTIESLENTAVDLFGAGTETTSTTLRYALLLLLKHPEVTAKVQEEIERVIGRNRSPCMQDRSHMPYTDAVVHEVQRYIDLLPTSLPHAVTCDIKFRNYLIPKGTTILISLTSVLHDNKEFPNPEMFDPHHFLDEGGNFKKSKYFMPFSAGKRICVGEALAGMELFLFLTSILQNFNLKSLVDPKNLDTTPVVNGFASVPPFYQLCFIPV

[6] = Volume of distribution at steady state in mouse at 0.5 mg/kg, iv and 1 mg/kg, po; assay type: ADME, organism-based; conditions: in vivo, read-out: Vdss; summary of the method: as §1
[7] = Half life in mouse at 0.5 mg/kg, iv and 1 mg/kg, po; assay type: ADME, organism-based; conditions: in vivo; summary of the method: as §1
[8] = molecular target: Voltage-gated inwardly rectifying potassium channel KCNH2 (Homo sapiens, UniProt Q12809); experiment: Binding affinity to human ERG channel
Voltage-gated inwardly rectifying potassium channel KCNH2, sequence (Q12809 whole entry): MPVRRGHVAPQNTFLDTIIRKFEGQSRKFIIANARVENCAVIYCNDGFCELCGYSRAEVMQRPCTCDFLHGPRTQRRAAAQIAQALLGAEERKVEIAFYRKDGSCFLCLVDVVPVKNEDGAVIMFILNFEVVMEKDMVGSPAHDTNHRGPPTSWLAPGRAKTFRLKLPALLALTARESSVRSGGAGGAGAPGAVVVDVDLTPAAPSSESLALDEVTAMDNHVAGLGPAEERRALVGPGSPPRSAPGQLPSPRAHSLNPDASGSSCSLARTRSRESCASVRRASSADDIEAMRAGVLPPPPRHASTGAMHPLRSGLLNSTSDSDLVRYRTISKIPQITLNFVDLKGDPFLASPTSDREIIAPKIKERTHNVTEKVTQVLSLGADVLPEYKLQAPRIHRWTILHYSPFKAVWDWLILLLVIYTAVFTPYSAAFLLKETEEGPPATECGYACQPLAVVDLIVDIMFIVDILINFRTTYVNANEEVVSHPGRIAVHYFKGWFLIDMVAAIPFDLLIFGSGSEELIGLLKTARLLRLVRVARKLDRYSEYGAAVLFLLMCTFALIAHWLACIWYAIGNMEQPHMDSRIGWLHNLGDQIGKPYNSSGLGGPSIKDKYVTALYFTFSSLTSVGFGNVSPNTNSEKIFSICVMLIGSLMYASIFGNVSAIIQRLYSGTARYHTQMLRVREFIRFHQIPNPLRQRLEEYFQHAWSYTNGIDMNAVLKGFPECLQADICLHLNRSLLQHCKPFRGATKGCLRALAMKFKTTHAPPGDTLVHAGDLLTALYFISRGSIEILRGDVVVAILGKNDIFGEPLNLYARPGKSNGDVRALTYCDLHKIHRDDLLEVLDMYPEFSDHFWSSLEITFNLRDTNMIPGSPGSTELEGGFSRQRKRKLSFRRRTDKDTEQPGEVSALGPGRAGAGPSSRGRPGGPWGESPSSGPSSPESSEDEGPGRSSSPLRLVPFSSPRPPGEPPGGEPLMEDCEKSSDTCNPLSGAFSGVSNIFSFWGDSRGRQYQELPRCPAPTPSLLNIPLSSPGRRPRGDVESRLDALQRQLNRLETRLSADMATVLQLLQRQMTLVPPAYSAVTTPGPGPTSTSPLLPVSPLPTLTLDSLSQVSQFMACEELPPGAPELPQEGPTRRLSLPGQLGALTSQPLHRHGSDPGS

Mus musculus = experiment: Blood clearance in mouse at 0.5 mg/kg, iv and 1 mg/kg, po; assay type: ADME, organism-based; conditions: in vivo; summary of the method: as §1
Progesterone receptor [9] = molecular target: T1, Progesterone receptor; experiment: Agonist activity at progesterone receptor in human T47D cell after 24 hrs by alkaline phosphatase assay; assay type: functional, cell-based
Summary of the method: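 T47D cells seeded and left to attach overnight, then treated with compound and incubated overnight. Next day pNPP-SPAP substrate added, 2 h in the dark, absorbance read at 405 nm. Potency as pEC50, efficacy as % of P4 response; means of ≥2 determinations.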

Liver microsomes = experiment: Intrinsic clearance in human liver microsomes; assay type: ADME, Microsome
Summary of the method: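 Metabolic stability in human liver microsomes; intrinsic clearance expressed as mL/min[…].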

Cytochrome P450 1A2 = molecular target: T4, Cytochrome P450 1A2 (Homo sapiens, UniProt P05177); experiment: Inhibition of CYP1A2; assay type: ADME
T4 sequence (P05177 whole entry): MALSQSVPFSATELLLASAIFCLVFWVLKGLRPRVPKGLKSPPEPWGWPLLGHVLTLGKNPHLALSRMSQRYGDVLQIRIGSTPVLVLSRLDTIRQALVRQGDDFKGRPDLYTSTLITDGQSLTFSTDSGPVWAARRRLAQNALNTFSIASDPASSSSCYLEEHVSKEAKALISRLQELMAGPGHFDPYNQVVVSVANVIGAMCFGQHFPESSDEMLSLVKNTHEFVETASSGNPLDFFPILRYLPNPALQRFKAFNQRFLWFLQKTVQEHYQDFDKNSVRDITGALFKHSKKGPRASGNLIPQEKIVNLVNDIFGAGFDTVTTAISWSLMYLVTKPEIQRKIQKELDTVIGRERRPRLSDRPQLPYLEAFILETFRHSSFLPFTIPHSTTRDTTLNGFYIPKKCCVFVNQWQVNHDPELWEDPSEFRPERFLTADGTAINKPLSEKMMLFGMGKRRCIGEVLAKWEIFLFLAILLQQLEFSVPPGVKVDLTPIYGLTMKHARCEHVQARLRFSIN

Androgen receptor [10] = molecular target: T2, Androgen receptor; experiment: Agonist activity at androgen receptor expressed in CV-1 cells by MMTV luciferase reporter assay; assay type: functional, cell-based

SMILES	IC50 (Progesterone receptor [1])	EC50 (Progesterone receptor [2])	pIC50 (Androgen receptor [3])	Activity [4]	pEC50 (Progesterone receptor [9])	also measured
COc1ccccc1C1CC(=O)Nc2sc3c(C)c(C#N)c(N)nc3c21 (stereo not given)	> 10000 nM	> 10000 nM				
Cc1ccccc1C1CC(=O)Nc2sc3c(C)c(C#N)c(N)nc3c21 (stereo not given)	1260 nM	> 10000 nM	> 5			
Cc1c(C#N)c(N)nc2c3c(sc12)NC(=O)CC3c1ccccc1Cl (stereo not given)	200 nM	631 nM	< 5	80%	7.1	IC50 (Cytochrome P450 2D6): > 10000 nM; IC50 (Cytochrome P450 2C19): > 10000 nM; IC50 (Cytochrome P450 3A4): > 10000 nM; bioavailability [5]: 36%; IC50 (Cytochrome P450 2C9): 1260 nM; Vd [6]: 2.5 L/kg; half-life [7]: 1.1 h; Activity [8]: Not Active; clearance (Mus musculus): 24 mL/min/kg; CL (Liver microsomes): 19 µL/min/mg; IC50 (Cytochrome P450 1A2): > 10000 nM
Cc1c(C#N)c(N)nc2c3c(sc12)NC(=O)C[C@@H]3c1ccccc1Cl	158 nM	200 nM	> 5	83%	7.4	
Cc1c(C#N)c(N)nc2c3c(sc12)NC(=O)CC3c1cc(Cl)ccc1Cl (stereo not given)	1000 nM	> 10000 nM	> 5			
Cc1c(C#N)c(N)nc2c3c(sc12)NC(=O)CC3c1cccc(Cl)c1Cl (stereo not given)	794 nM	> 10000 nM	> 5			
Cc1c(C#N)c(N)nc2c3c(sc12)NC(=O)CC3c1ccc(Cl)cc1Cl (stereo not given)	794 nM	> 10000 nM	> 5			
Cc1c(C#N)c(N)nc2c3c(sc12)NC(=O)CC3c1ccccc1F (stereo not given)	631 nM	3980 nM		47%	6.4	
COc1cccc(C2CC(=O)Nc3sc4c(C)c(C#N)c(N)nc4c32)c1 (stereo not given)	> 10000 nM	> 10000 nM				
Cc1c(C#N)c(O)nc2c3c(sc12)NC(=O)CC3c1ccccc1Cl (stereo not given)	> 10000 nM	> 10000 nM	> 5			
Cc1c(C#N)c(N)nc2c3c(sc12)NC(=O)C[C@H]3c1ccccc1Cl	6310 nM	> 10000 nM	> 5			
Cc1c(C#N)c(N)nc2c3c(sc12)NC(=O)CC3c1c(F)cccc1Cl (stereo not given)	1260 nM	3980 nM	> 5	13%	6.1	
Cc1c(C#N)c(N)nc2c3c(sc12)NC(=O)CC3c1ccccc1 (stereo not given)		> 10000 nM	> 5			
Cc1c(C#N)c(Cl)nc2c3c(sc12)NC(=O)CC3c1ccccc1Cl (stereo not given)	50.1 nM	0.794 nM		116%	8.6	IC50 (Androgen receptor [3]): 2000 nM; EC50 (Androgen receptor [10]): > 10000 nM
